Results from different studies.
Neuronal acetylcholine receptor; alpha9/alpha10: Neuronal acetylcholine receptor; alpha9/alpha10 (Homo sapiens, UniProt Q9GZZ6+Q9UGM1)
CA2: Carbonic anhydrase 2 (CA2, Homo sapiens, UniProt P00918)

Structure (SMILES)	target	observed	mode	technique	setting	measurement	result
CC[N+]1(CC)CCN(c2ccc(NC(=O)c3cccc(C)n3)cc2)CC1	Neuronal acetylcholine receptor; alpha9/alpha10	ion current	agonist	two-electrode voltage clamp	oocytes	EC50	0.83 µM
COC(=O)c1cc(N(C)C(=O)c2ccn3ncc(-c4ccc(C(=O)O)cc4)c3c2)ccc1Cl	cAMP-dependent protein kinase catalytic subunit alpha (PRKACA, Homo sapiens, UniProt P17612)	enzyme activity	inhibitor			IC50	> 30 µM
COc1ccc2c3c([nH]c2c1)CCN(C)CC3	Neuronal acetylcholine receptor; alpha9/alpha10	ion current	antagonist	two-electrode voltage clamp	oocytes	IC50	3 µM
CNC(=O)c1ccc(-c2cnn3ccc(C(=O)N(C)c4ccc(Cl)c(C(=O)OC)c4)cc23)cc1	Receptor tyrosine-protein kinase erbB-2 (ERBB2, Homo sapiens, UniProt P04626)	enzyme activity	inhibitor			IC50	> 30 µM
COc1ccc(S(=O)(=O)Oc2cccc(C=NNC(=O)c3ccc(F)cc3)c2)cc1	CA2	enzyme activity	inhibitor	absorbance		IC50	0.139 µM
COc1ccc2[nH]c3c(c2c1)CCN(C)CC3	Neuronal acetylcholine receptor; alpha9/alpha10	ion current	antagonist	two-electrode voltage clamp	oocytes	IC50	3.2 µM
COc1ccc(S(=O)(=O)Oc2ccccc2C=NNC(=O)c2ccc(F)cc2)cc1	CA2	enzyme activity	inhibitor	absorbance		IC50	0.156 µM
CCCNC(=O)c1ccc(N2CC[N+](CC)(CC)CC2)cc1	Neuronal acetylcholine receptor; alpha9/alpha10	ion current	agonist	two-electrode voltage clamp	oocytes	EC50	11 µM
COc1ccc(S(=O)(=O)Oc2ccc(C=NNC(=O)c3ccc(F)cc3)cc2)cc1	CA2	enzyme activity	inhibitor	absorbance		IC50	0.0974 µM
CNC(=O)c1ccc(-c2cnn3ccc(C(=O)N(C)c4ccc(Cl)c(C(=O)O)c4)cc23)cc1	STE20-like serine/threonine-protein kinase (SLK, Homo sapiens, UniProt Q9H2G2)	enzyme activity	inhibitor			IC50	> 30 µM
